According to ChEMBL document CHEMBL2375313, “Synthesis, in vitro antitumor evaluation and DNA-binding study of novel tetrahydroquinolines and some derived tricyclic and tetracyclic ring systems” (Eur J Med Chem, 2013):

Key:
Format in all cases: functional
HCT-116 = test: Cytotoxicity against human HCT116 cells assessed as growth inhibition at 10 uM after 48 hrs by sulphorhodamine B assay; settings: HCT-116, 48 h, read-out: GI
Method in brief: (§1)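 NCI-60 one-dose screen per the NCI Drug Evaluation Branch protocol. Cells given a single 10 µM concentration with 48 h continuous exposure. Growth estimated by sulphorhodamine B protein assay. Result expressed as percentage growth inhibition relative to untreated growth.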

K562 = test: Cytotoxicity against human K562 cells assessed as growth inhibition at 10 uM after 48 hrs by sulphorhodamine B assay; settings: K562, 48 h, read-out: GI; method in brief: as §1
OVCAR-5 = test: Cytotoxicity against human OVCAR5 cells assessed as growth inhibition at 10 uM after 48 hrs by sulphorhodamine B assay; settings: OVCAR-5, 48 h, read-out: GI; method in brief: as §1
SNB-19 = test: Cytotoxicity against human SNB19 cells assessed as growth inhibition at 10 uM after 48 hrs by sulphorhodamine B assay; settings: SNB-19, 48 h, read-out: GI; method in brief: as §1
Hs-578T = test: Cytotoxicity against human Hs578T cells assessed as growth inhibition at 10 uM after 48 hrs by sulphorhodamine B assay; settings: read-out: GI; method in brief: as §1
SF-295 = test: Cytotoxicity against human SF295 cells assessed as growth inhibition at 10 uM after 48 hrs by sulphorhodamine B assay; settings: SF-295, 48 h, read-out: GI; method in brief: as §1
NCI/ADR-RES = test: Cytotoxicity against human NCI/ADR-RES cells assessed as growth inhibition at 10 uM after 48 hrs by sulphorhodamine B assay; settings: read-out: GI; method in brief: as §1
A549 = test: Cytotoxicity against human A549 cells assessed as growth inhibition at 10 uM after 48 hrs by sulphorhodamine B assay; settings: A549, 48 h, read-out: GI; method in brief: as §1
SNB-75 = test: Cytotoxicity against human SNB75 cells assessed as growth inhibition at 10 uM after 48 hrs by sulphorhodamine B assay; settings: SNB-75, 48 h, read-out: GI; method in brief: as §1
SK-OV-3 = test: Cytotoxicity against human SKOV3 cells assessed as growth inhibition at 10 uM after 48 hrs by sulphorhodamine B assay; settings: SK-OV-3, 48 h, read-out: GI; method in brief: as §1
NCI-H522 = test: Cytotoxicity against human NCI-H522 cells assessed as growth inhibition at 10 uM after 48 hrs by sulphorhodamine B assay; settings: NCI-H522, 48 h, read-out: GI; method in brief: as §1
T47D = test: Cytotoxicity against human T47D cells assessed as growth inhibition at 10 uM after 48 hrs by sulphorhodamine B assay; settings: read-out: GI; method in brief: as §1
SK-MEL-2 = test: Cytotoxicity against human SK-MEL-2 cells assessed as growth inhibition at 10 uM after 48 hrs by sulphorhodamine B assay; settings: SK-MEL-2, 48 h, read-out: GI; method in brief: as §1
DU-145 = test: Cytotoxicity against human DU145 cells assessed as growth inhibition at 10 uM after 48 hrs by sulphorhodamine B assay; settings: DU-145, 48 h, read-out: GI; method in brief: as §1
CCRF-CEM = test: Cytotoxicity against human CCRF-CEM cells assessed as growth inhibition at 10 uM after 48 hrs by sulphorhodamine B assay; settings: read-out: GI; method in brief: as §1
MDA-MB-468 = test: Cytotoxicity against human MDA-MB-468 cells assessed as growth inhibition at 10 uM after 48 hrs by sulphorhodamine B assay; settings: MDA-MB-468, 48 h, read-out: GI; method in brief: as §1
IGROV-1 = test: Cytotoxicity against human IGROV1 cells assessed as growth inhibition at 10 uM after 48 hrs by sulphorhodamine B assay; settings: IGROV-1, 48 h, read-out: GI; method in brief: as §1
SK-MEL-5 = test: Cytotoxicity against human SK-MEL-5 cells assessed as growth inhibition at 10 uM after 48 hrs by sulphorhodamine B assay; settings: SK-MEL-5, 48 h, read-out: GI; method in brief: as §1
NCI-H23 = test: Cytotoxicity against human NCI-H23 cells assessed as growth inhibition at 10 uM after 48 hrs by sulphorhodamine B assay; settings: NCI-H23, 48 h, read-out: GI; method in brief: as §1
UACC-62 = test: Cytotoxicity against human UACC62 cells assessed as growth inhibition at 10 uM after 48 hrs by sulphorhodamine B assay; settings: UACC-62, 48 h, read-out: GI; method in brief: as §1
MDA-MB-435 = test: Cytotoxicity against human MDA-MB-435 cells assessed as growth inhibition at 10 uM after 48 hrs by sulphorhodamine B assay; settings: MDA-MB-435, 48 h, read-out: GI; method in brief: as §1
RXF 393 = test: Cytotoxicity against human RXF393 cells assessed as growth inhibition at 10 uM after 48 hrs by sulphorhodamine B assay; settings: RXF 393, 48 h, read-out: GI; method in brief: as §1
CAKI-1 = test: Cytotoxicity against human Caki1 cells assessed as growth inhibition at 10 uM after 48 hrs by sulphorhodamine B assay; settings: CAKI-1, 48 h, read-out: GI; method in brief: as §1
U-251 = test: Cytotoxicity against human U251 cells assessed as growth inhibition at 10 uM after 48 hrs by sulphorhodamine B assay; settings: U-251, 48 h, read-out: GI; method in brief: as §1
UO-31 = test: Cytotoxicity against human UO31 cells assessed as growth inhibition at 10 uM after 48 hrs by sulphorhodamine B assay; settings: UO-31, 48 h, read-out: GI; method in brief: as §1
SR = test: Cytotoxicity against human SR cells assessed as growth inhibition at 10 uM after 48 hrs by sulphorhodamine B assay; settings: read-out: GI; method in brief: as §1
OVCAR-4 = test: Cytotoxicity against human OVCAR4 cells assessed as growth inhibition at 10 uM after 48 hrs by sulphorhodamine B assay; settings: OVCAR-4, 48 h, read-out: GI; method in brief: as §1
LOX IMVI = test: Cytotoxicity against human LOXIMVI cells assessed as growth inhibition at 10 uM after 48 hrs by sulphorhodamine B assay; settings: read-out: GI; method in brief: as §1
RPMI-8226 = test: Cytotoxicity against human RPMI8226 cells assessed as growth inhibition at 10 uM after 48 hrs by sulphorhodamine B assay; settings: RPMI-8226, 48 h, read-out: GI; method in brief: as §1
SF-268 = test: Cytotoxicity against human SF268 cells assessed as growth inhibition at 10 uM after 48 hrs by sulphorhodamine B assay; settings: SF-268, 48 h, read-out: GI; method in brief: as §1
[1] = Cytotoxicity against human EKVX cells assessed as growth inhibition at 10 uM after 48 hrs by sulphorhodamine B assay; settings: read-out: GI; method in brief: as §1
HCT-15 = test: Cytotoxicity against human HCT15 cells assessed as growth inhibition at 10 uM after 48 hrs by sulphorhodamine B assay; settings: HCT-15, 48 h, read-out: GI; method in brief: as §1
A498 = test: Cytotoxicity against human A498 cells assessed as growth inhibition at 10 uM after 48 hrs by sulphorhodamine B assay; settings: A498, 48 h, read-out: GI; method in brief: as §1
MOLT-4 = test: Cytotoxicity against human MOLT4 cells assessed as growth inhibition at 10 uM after 48 hrs by sulphorhodamine B assay; settings: MOLT-4, 48 h, read-out: GI; method in brief: as §1
ACHN = test: Cytotoxicity against human ACHN cells assessed as growth inhibition at 10 uM after 48 hrs by sulphorhodamine B assay; settings: read-out: GI; method in brief: as §1
PC-3 = test: Cytotoxicity against human PC3 cells assessed as growth inhibition at 10 uM after 48 hrs by sulphorhodamine B assay; settings: PC-3, 48 h, read-out: GI; method in brief: as §1
MCF7 = test: Cytotoxicity against human MCF7 cells assessed as growth inhibition at 10 uM after 48 hrs by sulphorhodamine B assay; settings: MCF7, 48 h, read-out: GI; method in brief: as §1
HOP-92 = test: Cytotoxicity against human HOP92 cells assessed as growth inhibition at 10 uM after 48 hrs by sulphorhodamine B assay; settings: HOP-92, 48 h, read-out: GI; method in brief: as §1
M14 = test: Cytotoxicity against human M14 cells assessed as growth inhibition at 10 uM after 48 hrs by sulphorhodamine B assay; settings: M14, 48 h, read-out: GI; method in brief: as §1
HL-60(TB) = test: Cytotoxicity against human HL-60(TB) cells assessed as growth inhibition at 10 uM after 48 hrs by sulphorhodamine B assay; settings: HL-60, 48 h, read-out: GI
Method in brief: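 NCI-60 one-dose primary screen run to the Drug Evaluation Branch protocol. Cells are exposed to a single 10 µM concentration for 48 h continuously, and growth is read by SRB protein assay. Data are reported as percent growth of treated cells, expressed as % growth inhibition.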

HT-29 = test: Cytotoxicity against human HT-29 cells assessed as growth inhibition at 10 uM after 48 hrs by sulphorhodamine B assay; settings: HT-29, 48 h, read-out: GI; method in brief: as §1

Work on `CC1CCCc2c1nc(N)c(C#N)c2-c1ccc(Cl)cc1` (stereo unspecified) yielded an inhibition of growth at 10 µM (HCT-116) of under 10%, an inhibition of growth at 10 µM (K562) of 11.8% and an inhibition of growth at 10 µM (OVCAR-5) of under 10%. It also gave an inhibition of growth at 10 µM (SNB-19) of 20.5%, an inhibition of growth at 10 µM (Hs-578T) of 25% and an inhibition of growth at 10 µM (SF-295) of under 10%. The inhibition of growth at 10 µM (NCI/ADR-RES) was under 10%, the inhibition of growth at 10 µM (A549) was under 10% and the inhibition of growth at 10 µM (SNB-75) was 26.8%. The inhibition of growth at 10 µM (SK-OV-3) was under 10%, the inhibition of growth at 10 µM (NCI-H522) was under 10% and the inhibition of growth at 10 µM (T47D) was 17.2%. For the same compound, the inhibition of growth at 10 µM (SK-MEL-2) was 15%, the inhibition of growth at 10 µM (DU-145) was under 10% and the inhibition of growth at 10 µM (CCRF-CEM) was 13.3%. The inhibition of growth at 10 µM (MDA-MB-468) was 36.5%, the inhibition of growth at 10 µM (IGROV-1) was under 10% and the inhibition of growth at 10 µM (SK-MEL-5) was under 10%. For the same compound, the inhibition of growth at 10 µM (NCI-H23) was under 10%, the inhibition of growth at 10 µM (UACC-62) was 24.2% and the inhibition of growth at 10 µM (MDA-MB-435) was under 10%. For the same compound, the inhibition of growth at 10 µM (RXF 393) was under 10%, the inhibition of growth at 10 µM (CAKI-1) was under 10% and the inhibition of growth at 10 µM (U-251) was under 10%. The inhibition of growth at 10 µM (UO-31) was under 10%, the inhibition of growth at 10 µM (SR) was under 10% and the inhibition of growth at 10 µM (OVCAR-4) was 10.1%. The inhibition of growth at 10 µM (LOX IMVI) was under 10%, the inhibition of growth at 10 µM (RPMI-8226) was 18.2% and the inhibition of growth at 10 µM (SF-268) was 11.3%. For the same compound, the inhibition of growth at 10 µM [1] was 39.5%, the inhibition of growth at 10 µM (HCT-15) was under 10% and the inhibition of growth at 10 µM (A498) was 21.7%. For the same compound, the inhibition of growth at 10 µM (MOLT-4) was under 10%, the inhibition of growth at 10 µM (ACHN) was under 10% and the inhibition of growth at 10 µM (PC-3) was under 10%. It also gave an inhibition of growth at 10 µM (MCF7) of 31.5%, an inhibition of growth at 10 µM (HOP-92) of 10% and an inhibition of growth at 10 µM (M14) of under 10%. For the same compound, the inhibition of growth at 10 µM (HL-60(TB)) was under 10% and the inhibition of growth at 10 µM (HT-29) was under 10%.
